From ChEMBL document CHEMBL1122744, “2-Chloroethyl (methylsulfonyl)methanesulfonate and related (methylsulfonyl)methanesulfonates. Antineoplastic activity in vivo” (J Med Chem, 1984)

What was measured:
Mus musculus [1] = assay: Mortality by day 5 expressed as number of mice died to the total treated at dose 50 mg/kg in exp1; 0/6; format: ADME, organism-based; parameters: dose 50 mg/kg; conditions: in vivo
[2] = Ratio of median survival times for non-survivors at dose 100 mg/kg in exp1; format: functional; parameters: unit: %
How it was run: (§1)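 Mice were inoculated ip with 10^6 P388 leukemia cells on day 0. Groups of six (occasionally five) were dosed ip qd on days 1–5 with fresh suspensions; 30 mice served as untreated controls. Deaths were recorded daily up to day 60. T/C% compares the median survival of treated non-survivors (<60 days) with the control median. Medians used grouped data when there were no 30-day survivors, otherwise ungrouped data. t = toxic.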

Mus musculus [3] = assay: Median survival time of the untreated control groups, in which there are no 30-day survivors at dose 50 mg/kg in exp1; format: functional
Mus musculus [4] = assay: Mortality by day 5 expressed as number of mice died to the total treated at dose 25 mg/kg in exp1; 0/6; format: ADME, organism-based; parameters: dose 25 mg/kg; conditions: in vivo
Mus musculus [5] = assay: Change in weight by day 5, obtained by subtracting treated groups of animals minus control groups of animals at dose 100 mg/kg in exp1.; format: functional
How it was run: (§2)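 Mice were inoculated ip with 10^6 P388 leukemia cells on day 0, when treated and control mice weighed 19–22 g. Treatment was given ip once daily on days 1–5, within about 5 min of preparing the solution or suspension. Groups of six (occasionally five) were treated, with 30 untreated inoculated mice as controls. The day-5 weight change is the mean treated change minus the mean control change.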

Mus musculus [6] = assay: Median survival time of the treated control groups, in which there are no 30-day survivors at dose 100 mg/kg in exp1; format: functional
Mus musculus [7] = assay: Median survival time of the untreated control groups, in which there are no 30-day survivors at dose 100 mg/kg in exp1; format: functional
[8] = Ratio of median survival times for non-survivors at dose 50 mg/kg in exp1; format: functional; parameters: unit: %; how it was run: as §1
Mus musculus [9] = assay: Median survival time of the treated control groups, in which there are no 30-day survivors at dose 25 mg/kg in exp1; format: functional
Mus musculus [10] = assay: Median survival time of the treated control groups, in which there are no 30-day survivors at dose 50 mg/kg in exp1; format: functional
Mus musculus [11] = assay: Median survival time of the untreated control groups, in which there are no 30-day survivors at dose 25 mg/kg in exp1; format: functional
Mus musculus [12] = assay: Change in weight by day 5, obtained by subtracting treated groups of animals minus control groups of animals at dose 25 mg/kg in exp1.; format: functional; how it was run: as §2
Mus musculus [13] = assay: Mortality by day 5 expressed as number of mice died to the total treated at dose 100 mg/kg in exp1; 6/6; format: ADME, organism-based; parameters: dose 100 mg/kg; conditions: in vivo
Mus musculus [14] = assay: Mortality by day 5 expressed as number of mice died to the total treated at dose 100 mg/kg in exp1; 2/6; format: ADME, organism-based; parameters: dose 100 mg/kg; conditions: in vivo
[15] = Ratio of median survival times for non-survivors at dose 6 mg/kg in exp2; format: functional
Mus musculus [16] = assay: Median survival time of the treated control groups, in which there are no 30-day survivors at dose 6 mg/kg in exp2; format: functional
Mus musculus [17] = assay: Change in weight by day 5, obtained by subtracting treated groups of animals minus control groups of animals at dose 12 mg/kg in exp1; format: functional; how it was run: as §2
Mus musculus [18] = assay: Mortality by day 5 expressed as number of mice died to the total treated at dose 25 mg/kg in exp1; 6/6; format: ADME, organism-based; parameters: dose 25 mg/kg; conditions: in vivo
Mus musculus [19] = assay: Change in weight by day 5, obtained by subtracting treated groups of animals minus control groups of animals at dose 25 mg/kg in exp2; format: functional; how it was run: as §2
Mus musculus [20] = assay: Median survival time of the treated control groups, in which there are no 30-day survivors at dose 12 mg/kg in exp1; format: functional
Mus musculus [21] = assay: Change in weight by day 5, obtained by subtracting treated groups of animals minus control groups of animals at dose 6 mg/kg in exp1.; format: functional; how it was run: as §2
Mus musculus [22] = assay: Median survival time of the untreated control groups, in which there are no 30-day survivors at dose 25 mg/kg in exp2; format: functional
Mus musculus [23] = assay: Mortality by day 5 expressed as number of mice died to the total treated at dose 12 mg/kg in exp2; 1/6; format: ADME, organism-based; parameters: dose 12 mg/kg; conditions: in vivo
Mus musculus [24] = assay: Median survival time of the untreated control groups, in which there are no 30-day survivors at dose 6 mg/kg in exp2; format: functional
Mus musculus [25] = assay: Mortality by day 5 expressed as number of mice died to the total treated at dose 6 mg/kg in exp1; 0/5; format: ADME, organism-based; parameters: dose 6 mg/kg; conditions: in vivo
Mus musculus [26] = assay: Mortality by day 5 expressed as number of mice died to the total treated at dose 25 mg/kg in exp2; 4/6; format: ADME, organism-based; parameters: dose 25 mg/kg; conditions: in vivo
[27] = Ratio of median survival times for non-survivors at dose 25 mg/kg in exp2; t= toxic; format: ADME, organism-based; parameters: dose 25 mg/kg; conditions: in vivo
Mus musculus [28] = assay: Median survival time of the treated control groups, in which there are no 30-day survivors at dose 6 mg/kg in exp1; format: functional
Mus musculus [29] = assay: Median survival time of the treated control groups, in which there are no 30-day survivors at dose 12 mg/kg in exp2; format: functional
[30] = Ratio of median survival times for non-survivors at dose 12 mg/kg in exp2; format: functional; how it was run: as §1
[31] = Ratio of median survival times for non-survivors at dose 25 mg/kg in exp1; t= toxic; format: ADME, organism-based; parameters: dose 25 mg/kg; conditions: in vivo
Mus musculus [32] = assay: Median survival time of the untreated control groups, in which there are no 30-day survivors at dose 6 mg/kg in exp1; format: functional
Mus musculus [33] = assay: Mortality by day 5 expressed as number of mice died to the total treated at dose 12 mg/kg in exp1; 0/6; format: ADME, organism-based; parameters: dose 12 mg/kg; conditions: in vivo
[34] = Ratio of median survival times for non-survivors at dose 6 mg/kg in exp1; format: functional
[35] = Median survival time of the untreated control groups, in which there are no 30-day survivors at dose 12 mg/kg in exp2; format: functional
[36] = Ratio of median survival times for non-survivors at dose 12 mg/kg in exp1; format: functional; how it was run: as §1
Mus musculus [37] = assay: Mortality by day 5 expressed as number of mice died to the total treated at dose 6 mg/kg in exp2; 0/6; format: ADME, organism-based; parameters: dose 6 mg/kg; conditions: in vivo
Mus musculus [38] = assay: Change in weight by day 5, obtained by subtracting treated groups of animals minus control groups of animals at dose 12 mg/kg in exp2; format: functional; how it was run: as §2
Mus musculus [39] = assay: Median survival time of the untreated control groups, in which there are no 30-day survivors at dose 12 mg/kg in exp1; format: functional
Mus musculus [40] = assay: Change in weight by day 5, obtained by subtracting treated groups of animals minus control groups of animals at dose 6 mg/kg in exp2; format: functional
How it was run: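 Mice were inoculated ip with 10^6 P388 leukemia cells on day 0 and weighed 19–22 g that day. Compound was given ip once daily on days 1–5, within about 5 min of preparing the solution or suspension, to groups of six (occasionally five). Thirty inoculated untreated mice served as controls. The value is the average weight change of treated mice minus that of controls on day 5.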

CS(=O)(=O)OCCBr
Mortality (Mus musculus [1]): 0
Ratio [2]: 106
Median survival time (Mus musculus [3]): 11.1
Mortality (Mus musculus [4]): 0
Change in weight (Mus musculus [5]): -3
Median survival time (Mus musculus [6]): 11.8
Median survival time (Mus musculus [7]): 11.1
Ratio [8]: 110
Median survival time (Mus musculus [9]): 12
Median survival time (Mus musculus [10]): 12.3
Median survival time (Mus musculus [11]): 11.1
Change in weight (Mus musculus [12]): -0.7
Mortality (Mus musculus [13]): 6
Mortality (Mus musculus [14]): 2

COS(=O)(=O)CS(C)(=O)=O
Ratio [15]: 125
Median survival time (Mus musculus [16]): 13.4
Change in weight (Mus musculus [17]): -4.1
Mortality (Mus musculus [18]): 6
Change in weight (Mus musculus [19]): -2.8
Median survival time (Mus musculus [20]): 14
Change in weight (Mus musculus [21]): 0
Median survival time (Mus musculus [22]): 10.7
Mortality (Mus musculus [23]): 1
Median survival time (Mus musculus [24]): 10.7
Mortality (Mus musculus [25]): 0
Mortality (Mus musculus [4]): 0
Mortality (Mus musculus [26]): 4
Ratio [27]: Toxic
Median survival time (Mus musculus [28]): 14.5
Median survival time (Mus musculus [29]): 13.7
Ratio [30]: 128
Ratio [31]: Toxic
Median survival time (Mus musculus [32]): 10.7
Mortality (Mus musculus [33]): 0
Ratio [34]: 135
Median survival time [35]: 10.7
Ratio [36]: 130
Mortality (Mus musculus [37]): 0
Change in weight (Mus musculus [38]): -2.8
Median survival time (Mus musculus [11]): 10.7
Median survival time (Mus musculus [39]): 10.7
Change in weight (Mus musculus [40]): -0.8
